In the EternaBench riboswitch data:

Tested on: MS2 coat protein
Assay: apparent Kd, MS2 coat protein; higher = weaker binding; RNA-MaP array; FMN 200 µM where present
Summary of the method: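 Designs on Illumina sequencing-chip clusters, transcribed by stalled E. coli RNA polymerase, were exposed to SNAP-549-labelled MS2 coat protein in doubling steps from 0.7 or 1.5 nM up to 3 µM, without and then with constant ligand. The buffer held 100 mM Tris-HCl pH 7.5, 80 mM KCl, 4 mM MgCl2, BSA, DTT, yeast tRNA and Tween-20. Apparent Kd values are medians of filtered per-cluster binding-curve fits to green signal normalised to red-channel RNA signal and control-cluster median Fmax.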

[1] = designed as: OFF switch for flavin mononucleotide, no ligand
[2] = ligand present: flavin mononucleotide, designed as: OFF switch for flavin mononucleotide
[3] = designed as: ON switch for flavin mononucleotide, no ligand
[4] = ligand present: flavin mononucleotide, designed as: ON switch for flavin mononucleotide

Sequence	apparent Kd [1]	apparent Kd [2]	apparent Kd [3]	apparent Kd [4]
UUAUUUUGUCAAGGAUAUGUAGUAUUGAUCUGAAAACAUGAGGAUCACCCAUGUAUAUGGUGGGAACAGAAGGUGAAUGUUGAA	658 nM	845 nM	–	–
GUACAUGAGCAGAAGGGCAAUUAAUUAAAUUUUUAUGUUUAUCAGAUAUGCAGGAUAUGUUAAACAUGAGGAUCACCCAUGUAC	–	–	129 nM	65.8 nM
UAGGACUUCGUAGGAUAUGUAUUUGAUUUCUACAUGAGGAUCACCCAUGUUUGCAUUUUUUUUUGACAGAAGGACGUGGUCCUA	–	–	16.8 nM	13.2 nM
UCAUUAUAAAUCCAUCAUAACUACAUGAGGAUCACCCAUGUGCAGGAUAUCGAUUAUUUUACUAACGAGAAGGGCAAAUACAGA	37.5 nM	72.4 nM	–	–
CCAUCGUGUGUGAGGAUAUGCUGGACCUUGGUUCAGCAGAAGGCACAUGAGGAUCACCCAUGUGAAUACGGUGG	18.9 nM	32.3 nM	–	–
UCAUGACAUGAGGAUCACCCAUGUCAGGAUAUCUACAGAACCUCAUGUAAAAAACUGUAGAGAAGGGAUAUGAA	22 nM	25 nM	–	–
GGGAGACAUGAGGAUCACCCAUGUGAAAACGUGCGAGGAUAUCUAUGGAAACCAUACUGUAGAGAAGGCGUUUGUC	–	–	88.4 nM	46.6 nM
CGUAACUGCAUAGGAUAUUGAUACAUGAGGAUCACCCAUGUUUUUCGGAUUAUAUAUAUACUUAGCAAGAAGGAUGGAGUUACG	–	–	9.3 nM	5.74 nM
AAUUGGAUGCAGAAGGCAUGGACGACUCGUCAAAUUAACAUGAGGAUCACCCAUGUCAAAAGACAUGAGGAUAUGCAUCCUAAA	–	–	189 nM	12.6 nM
AUAUCUCUGUAAGGAUAUAGAUGGUAUACGCCUCCGACAUGAGGAUCACCCAUGUUAUAUUUUGUCUAGAAGGUACAGUGUCGG	–	–	656 nM	292 nM
GGAAAUCAUGUAGGAUAUGCAUGGCGAAGCUACGCAGAAGGACAUGAGGAUCACCCAUGUGCUAGCUACCGGAUACGGUGGCAA	78.8 nM	288 nM	–	–
CUCGAGCCAAGGCUCGCGAGUACACAGGAUAUGGAAAGUCACAUGAGGAUCACCCAUGUCCAAAACCAGAAGGGUGAGACUAAG	–	–	425 nM	85.7 nM
AACAGUCUAGAGGAUAUGCUGGAUUAAAAUCUGGCAGAAGGCUGGACAUGAGGAUCACCCAUGUAAAUACUACC	33.6 nM	162 nM	–	–
GGCAGCGGACAAGGAUAUAAGACGCAGACCAAAUUAGAAGGUGUUAUCUGGCAAUGCGAAAGCAGACAUGAGGAUCACCCAUGU	–	–	66.3 nM	65.1 nM
UCAGGCUUCGAGAAGGACAUGAGGAUCACCCAUGUGCGUGUGAAGCAGCCGUGAGGCUGCAUCAUGUAGGAUAUCGGAGUCUGA	75.6 nM	459 nM	–	–
AUUAUAUAGAUAGGAUAUUGAUUAUUAUUUUAACAUGAGGAUCACCCAUGUAGCCUUAUGUAUAACAAGAAGGAUCAUUUAUUA	161 nM	181 nM	–	–
AUCAAUCAUGUAGGAUAUGCGUGGCGAAGCUAUGCAGAAGGACAUGAGGAUCACCCAUGUCUUUCUGUCUGCGUACGGACAGGA	19.4 nM	72.9 nM	–	–
AAAUUCAGAGGAUAUGCGCAUAGAUAAGACUUUGUUUCUUAACAUGAGGAUCACCCAUGUAGAAGGCUGUACCC	17.9 nM	20.1 nM	–	–
CGCUGGAUCGAGAAGGCCAUGUGGGACGCGAGCAGUGAUGUUAGGACAUGGAGGAUAUCGAACAUGAGGAUCACCCAUGUAACC	–	–	438 nM	25.5 nM
AACCUAUUACAGAAGGCCAGCUACAUGAGGAUCACCCAUGUCGAGUCAUGGAGGAUAUGUAGUAAUUUACUCGCGGAUGAGUAA	–	–	23.8 nM	5.35 nM
AAUUGGAACUAAGGAUAUCUGUAUUUUGUUGAAACAUGAGGAUCACCCAUGUUCAUGAAAUUAUAGGAGAAGGUAGAUCCAUAA	–	–	5 nM	4.6 nM

Sequence	apparent Kd [1]	apparent Kd [2]	apparent Kd [3]	apparent Kd [4]
CUAUUGUGAGGAUAUCAGGUGUGCUAGCGUACUGGUACAUCUGAGAAGGCACAUGAGGAUCACCCAUGUUUCUU	19.3 nM	56.2 nM	–	–
AUUUAACCCAGCGGUGCUGAUGCACAUGAGGAUCACCCAUGUAGAAGGCAGCUAGACACUUAAGCUGAGGAUAUACAUGUAAGA	15.6 nM	63.3 nM	–	–
UUAAAUCAUGUAGGAUAUGCAUGGCGAAGCUACGCAGAAGGACAUGAGGAUCACCCAUGUGCUAGCGACAGAGUACUGUUGCAA	62.7 nM	363 nM	–	–
AGUCAUACAGGAUAUACAUGAGGAUCACCCAUGUUUAUCCUAAAAAAGUGAUCCUCAUGUAGAAGGGUAUGACA	15.2 nM	18.9 nM	–	–
GCGUAUGAGCAGGAUAUCCGACGGGAAUCCAAAGGAGAAGGGCUCACAUGAGGAUCACCCAUGUGGUCCUAAAC	20.2 nM	101 nM	–	–
ACAUGAGGAUCACCCAUGUGAGGAUCACCCAUGUUAUAUUUCAGAAGGCUCGUGUGUUUGAUGAGAGAGGAUAUGGAAUAUAGG	101 nM	71.1 nM	–	–
UGCCACCGGGAGAAGGGCAUACGUGAGGUCCUACAUAGUCACAUGAGGAUCACCCAUGUAGAAAUGCAGGAUAUCUCGUAGCAG	6.93 nM	13.4 nM	–	–
AUUAUUUCAUGAGGAUAUGGCACCUUAUUGGUGCCAGAAGGCAUGUCUAUUGACAUGAGGAUCACCCAUGUAUUAAAUUAUAUA	–	–	621 nM	45.3 nM
UAAAGACAUGAGGAUCACCCAUGUGAGGAUAUCGGAGAUAACGGAACAUCAAGUUCGGCGAGAAGGCACAGGAA	53.9 nM	58.1 nM	–	–
AUUGUAUAGGAAGGAUAUAGAAUAUUAUUUUAACAUGAGGAUCACCCAUGUAACCUUAUGUGUAGCUAGAAGGUCCGUUUAUUA	110 nM	162 nM	–	–
GUGUACGGAGGAUAUAUGUGGGCAGCAUACGCUGCAGCUUCACAUGAGGAUCACCCAUGUAGAAGGCUGUGCAC	23.2 nM	131 nM	–	–
UCAUGAUGGAAGAAGGGAGUCGUGCAUGACAACUCAGGAUAUUUCACAUGAGGAUCACCCAUGUCGAAGUAACAAUGUUGAUCA	16.2 nM	56.6 nM	–	–
AAUAACAGAGGAUAUACUAUUUUAUGUGUUUGUUAUUUUGAACAUGAGGAUCACCCAUGUAGAAGGCUGAGUAA	28.8 nM	28.9 nM	–	–
CUAUUUUGUGCCUCAUGUACAUGAGGAUCACCCAUGUUAACUUAGGAUAUAUUUAUAUUGUUAGAGUAGAAGGAAGUACAAUUU	30.2 nM	27.1 nM	–	–
UCCUUCUGUUGAGGAUAUGUAAGACAGCAGCUGCUAUGGCGGCACGCUGAUACAGAAGGCAACAUGAGGAUCACCCAUGUUCAA	20.4 nM	73 nM	–	–
GCACUUACGUUAGGAUAUGGAUCGGAAAACGAUCCAGAAGGAAUAUGGGAACAUGAGGAUCACCCAUGUUCCGCAGACAAGUGC	–	–	96.5 nM	39 nM
CCUGCACAUGAGGAUCACCCAUGUCAGGAUAUCUCGCCGUCGGCUUGCCGACGGUAUUAGAGAAGGGACACGGG	29.3 nM	26 nM	–	–
AUGUGGUGCGUAGGAUAUCAUUGAGGGAAACCCUGAGAAGGACGUGAGGACAUGAGGAUCACCCAUGUGGAUCACCCAUGUCAU	196 nM	253 nM	–	–
AUCGGUCCGUAGAAGGGUGACAUGAGGAUCACCCAUGUGCCGUGUGCGUUUAUGCCUCCACGGCCACAGGAUAUACGGAGUUGA	–	–	28.2 nM	19.1 nM
UGCUUCAUGUAAGGAUAUGCAGCCGUUUCGGCUGCAGAAGGUACUAUAAUACAUGAGGAUCACCCAUGUCUCUCGCAUUGCGAG	–	–	240 nM	95.6 nM
